Consider one compound from ChEMBL document CHEMBL2176909, “Kaurenoic acid from Sphagneticola trilobata Inhibits Inflammatory Pain: effect on cytokine production and activation of the NO-cyclic GMP-protein kinase G-ATP-sensitive potassium channel signaling pathway” (J Nat Prod, 2012).

Each structure is given as a SMILES string. The source made the active and inactive calls.

For series [1], the system named is Mus musculus. Nature of the series: Antihyperalgesic activity in carrageenan-induced mechanical hyperalgesia Swiss mouse model assessed as paw withdrawal latency at 5 mg/kg, ip administered 40 mins prior to challenge by electronic pressure-meter test. Further details: dose 5 mg/kg. In kind it is functional, organism-based. The method, boiled down: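 Male Swiss mice dosed po (1–10 mg/kg, 2% DMSO in saline) 30 min before intraplantar carrageenin (100 μg/paw). Control indomethacin 5 mg/kg ip given 40 min before. Electronic pressure-meter readings at 1, 3 and 5 h, mean of three. Δ withdrawal threshold (g) is the post-stimulus reading minus zero-time. n = 5.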

Series [2] has as its system Mus musculus. Nature of the series: Gastrointestinal toxicity in Swiss mouse assessed as increase in stomach MPO activity at 2.5 mg/kg, po for 7 days measured over 7 days relative to vehicle-treated control. In kind it is organism-based. Further details: dose 2.5 mg/kg, route oral. The settings on record: in vivo, 168 h. The method, boiled down:
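Mice dosed po daily for 7 days: vehicle (2% DMSO/saline or Tris/HCl pH 8.0), 10 mg/kg, or indomethacin 2.5 mg/kg. Stomach is homogenized in 50 mM phosphate buffer pH 6.0 with 0.5% HTAB. Supernatant is reacted with o-dianisidine/H2O2 and read at 450 nm. Results expressed as neutrophils ×10^4/mg tissue from a neutrophil standard curve. n = 8.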

The test system of series [3] is Mus musculus. In words: Hepatotoxicity in Swiss mouse assessed as change in plasma ALT level at 2.5 mg/kg, po for 7 days measured over 7 days relative to vehicle-treated control. It counts as toxicity, organism-based. Further details: dose 2.5 mg/kg, route oral. The conditions noted are these: in vivo, 168 h. An outline of the steps: (§1)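 Mice dosed po daily for 7 days: vehicle (2% DMSO/saline or Tris/HCl pH 8.0), 10 mg/kg, or indomethacin 2.5 mg/kg. Heparinized blood is drawn under terminal anesthesia, and plasma AST and ALT are measured with a diagnostic kit. n = 8.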

For series [4], the system named is Mus musculus. In words: Antinociceptive activity in Swiss mouse assessed as inhibition of PBQ-induced writhing at 5 mg/kg, ip administered 30 mins prior to PBQ challenge. In kind it is functional, organism-based. Further details: dose 5 mg/kg.
Series [5] deals with Mus musculus. Nature of the series: Antinociceptive activity in Swiss mouse assessed as inhibition of acetic acid-induced writhing at 5 mg/kg, ip administered 30 mins prior to acetic acid challenge. In kind it is functional, organism-based. Further details: dose 5 mg/kg.
Series [6] has as its system Mus musculus. Nature of the series: Hepatotoxicity in Swiss mouse assessed as change in plasma AST level at 2.5 mg/kg, po for 7 days measured over 7 days relative to vehicle-treated control. In kind it is toxicity, organism-based. Further details: dose 2.5 mg/kg, route oral. The conditions noted are these: in vivo, 168 h. An outline of the steps: as §1

As for `COc1ccc2c(c1)c(CC(=O)O)c(C)n2C(=O)c1ccc(Cl)cc1` [INDOMETHACIN], the outcome in series [1] was Active. Further, the Activity entry in series [2], in series [3] and in series [6] was “Toxic” in each case. In addition, the inhibition result in series [4] and in series [5] was “Active” throughout.
